One block for each molecule: values may come before it.
What was measured:
Format in all cases: functional, cell-based
[1] = tested on: HCT-116; experiment: Antiproliferative activity against human HCT-116 cells after 10 days; settings: HCT-116, 240 h
Procedure, shortened: (§1)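 10-day 2D proliferation screen of a broad cancer cell panel (about 240 lines, Eurofins Oncopanel). All lines were mycoplasma negative and STR verified. Compounds were dosed up to a top concentration of 10 μM or 25 μM, depending on the inhibitor. Anti-proliferative IC50 values are the average of three biological replicates.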

[2] = tested on: HeLa; experiment: Antiproliferative activity against human HeLa cells after 10 days; settings: 240 h; procedure, shortened: as §1
[3] = tested on: A673; experiment: Antiproliferative activity against human A673 cells after 10 days; settings: A673, 240 h
Procedure, shortened: (§2)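 Tested as part of a 240-line cancer cell panel (Eurofins Oncopanel); all lines were mycoplasma-negative and STR-verified. Cells were exposed to a compound concentration series in 2D culture for 10 days. The highest concentration was 10 μM or 25 μM, depending on the inhibitor. Antiproliferative IC50 was derived from the mean of three biological replicates.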

[4] = tested on: HuP-T4; experiment: Antiproliferative activity against human HuP-T4 cells after 10 days; settings: HuP-T4, 240 h
Procedure, shortened: (§3)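 Broad cancer cell line panel (Eurofins Oncopanel, about 240 lines; mycoplasma negative, STR verified) grown in 2D culture and exposed to compound in a 10-day proliferation assay. The top concentration was 10 μM for the SMYD2 inhibitor series and 25 μM for the SMYD3 inhibitor. The proliferative IC50 is taken from concentration-response data, each value the mean of three biological replicates.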

[5] = tested on: COLO-320-HSR; experiment: Antiproliferative activity against human COLO 320HSR cells after 10 days; settings: 240 h; procedure, shortened: as §2
[6] = tested on: MIA PaCa-2; experiment: Antiproliferative activity against human Mia PaCa-2 cells after 10 days; settings: MIA PaCa-2, 240 h; procedure, shortened: as §3
[7] = tested on: EFM-19; experiment: Antiproliferative activity against human EFM-19 cells after 10 days; settings: EFM-19, 240 h; procedure, shortened: as §1
[8] = tested on: OVCAR-3; experiment: Antiproliferative activity against human OVCAR-3 cells after 10 days; settings: OVCAR-3, 240 h; procedure, shortened: as §3
[9] = Antiproliferative activity against human BM-1604 cells after 10 days; settings: BM-1604, 240 h; procedure, shortened: as §2
[10] = tested on: BFTC-905; experiment: Antiproliferative activity against human BFTC-905 cells after 10 days; settings: BFTC-905, 240 h; procedure, shortened: as §2
[11] = tested on: YAPC; experiment: Antiproliferative activity against human YAPC cells after 10 days; settings: 240 h
[12] = tested on: AU565; experiment: Antiproliferative activity against human AU565 cells after 10 days; settings: AU565, 240 h; procedure, shortened: as §2
[13] = tested on: MCF7; experiment: Antiproliferative activity against human MCF7 cells after 10 days; settings: MCF7, 240 h; procedure, shortened: as §3
[14] = tested on: SK-UT-1; experiment: Antiproliferative activity against human SK-UT-1 cells after 10 days; settings: SK-UT-1, 240 h
[15] = tested on: Hs 695T; experiment: Antiproliferative activity against human Hs 695T cells after 10 days; settings: 240 h; procedure, shortened: as §1
[16] = tested on: CAL-27; experiment: Antiproliferative activity against human CAL-27 cells after 10 days; settings: CAL-27, 240 h; procedure, shortened: as §2
[17] = tested on: SW1088; experiment: Antiproliferative activity against human SW1088 cells after 10 days; settings: SW1088, 240 h
[18] = tested on: MEG-01; experiment: Antiproliferative activity against human MEG-01 cells after 10 days; settings: MEG-01, 240 h; procedure, shortened: as §3
[19] = tested on: BT-474; experiment: Antiproliferative activity against human BT-474 cells after 10 days; settings: BT-474, 240 h; procedure, shortened: as §2
[20] = tested on: SW480; experiment: Antiproliferative activity against human SW480 cells after 10 days; settings: SW480, 240 h
[21] = Antiproliferative activity against human SW579 cells after 10 days; settings: SW579, 240 h
[22] = tested on: SW48; experiment: Antiproliferative activity against human SW48 cells after 10 days; settings: SW48, 240 h
[23] = tested on: THP-1; experiment: Antiproliferative activity against human THP-1 cells after 10 days; settings: THP-1, 240 h
[24] = tested on: PC-3; experiment: Antiproliferative activity against human PC-3 cells after 10 days; settings: PC-3, 240 h; procedure, shortened: as §3
[25] = tested on: U-266; experiment: Antiproliferative activity against human U266B1 cells after 10 days; settings: U-266, 240 h
[26] = tested on: J82; experiment: Antiproliferative activity against human J82 cells after 10 days; settings: J82, 240 h; procedure, shortened: as §3
[27] = tested on: SJRH30; experiment: Antiproliferative activity against human SJRH30 cells after 10 days; settings: SJRH30, 240 h
[28] = tested on: RPMI-7951; experiment: Antiproliferative activity against human RPMI-7951 cells after 10 days; settings: RPMI-7951, 240 h
[29] = tested on: NALM-6; experiment: Antiproliferative activity against human NALM-6 cells after 10 days; settings: NALM-6, 240 h; procedure, shortened: as §3
[30] = tested on: BHT-101; experiment: Antiproliferative activity against human BHT-101 cells after 10 days; settings: BHT-101, 240 h; procedure, shortened: as §2
[31] = tested on: T47D; experiment: Antiproliferative activity against human T47D cells after 10 days; settings: 240 h
[32] = Antiproliferative activity against human MT-3 cells after 10 days; settings: MT-3, 240 h; procedure, shortened: as §3
[33] = tested on: SNU-16; experiment: Antiproliferative activity against human SNU-16 cells after 10 days; settings: SNU-16, 240 h
[34] = Antiproliferative activity against human HUH-6-clone5 cells after 10 days; settings: HUH-6-clone5, 240 h; procedure, shortened: as §1
[35] = tested on: Hs 766; experiment: Antiproliferative activity against human Hs766T cells after 10 days; settings: Hs 766, 240 h; procedure, shortened: as §1
[36] = tested on: 647-V; experiment: Antiproliferative activity against human 647-V cells after 10 days; settings: 240 h
Procedure, shortened: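 Tested in the Eurofins Oncopanel of about 240 cancer cell lines, all mycoplasma-negative and STR-verified. Cells were exposed to compound for 10 days in 2D culture, and a proliferative IC50 was derived from the concentration series. The highest concentration tested was 10 μM in the SMYD2 inhibitor screen and 25 μM in the SMYD3 inhibitor screen. Values are means of three biological replicates.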

[37] = tested on: RPMI-8226; experiment: Antiproliferative activity against human RPMI-8226 cells after 10 days; settings: RPMI-8226, 240 h
[38] = tested on: SCC-4; experiment: Antiproliferative activity against human SCC-4 cells after 10 days; settings: SCC-4, 240 h
[39] = tested on: CHL-1; experiment: Antiproliferative activity against human CHL-1 cells after 10 days; settings: CHL-1, 240 h; procedure, shortened: as §2
[40] = tested on: SW1783; experiment: Antiproliferative activity against human SW1783 cells after 10 days; settings: SW1783, 240 h
[41] = tested on: MDA-MB-453; experiment: Antiproliferative activity against human MDA-MB-453 cells after 10 days; settings: MDA-MB-453, 240 h
Procedure, shortened: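 Cell lines run in the Eurofins Oncopanel broad cancer panel, all mycoplasma-negative and STR-verified. Cells were exposed to a compound concentration series in a 10-day proliferation assay, and an anti-proliferative IC50 was derived. Values are the mean of three biological replicates.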

[42] = tested on: T98G; experiment: Antiproliferative activity against human T98G cells after 10 days; settings: 240 h
[43] = tested on: A498; experiment: Antiproliferative activity against human A498 cells after 10 days; settings: A498, 240 h; procedure, shortened: as §2
[44] = tested on: SNU1; experiment: Antiproliferative activity against human SNU1 cells after 10 days; settings: SNU1, 240 h
[45] = Antiproliferative activity against human BC1 cells after 10 days; settings: BC1, 240 h; procedure, shortened: as §2
[46] = Antiproliferative activity against human CEM/C1 cells after 10 days; settings: CEM/C1, 240 h; procedure, shortened: as §2

- IC50 [1]: 2660 nM
- IC50 [2]: 2960 nM
- IC50 [5]: 2740 nM
- IC50 [6]: 2030 nM
- IC50 [8]: 3950 nM
- IC50 [13]: 3110 nM
- IC50 [14]: 1410 nM
- IC50 [17]: 1180 nM
- IC50 [19]: 2940 nM
- IC50 [20]: 2150 nM
- IC50 [22]: 1350 nM
- IC50 [23]: 2860 nM
- IC50 [24]: 2770 nM
- IC50 [31]: 2220 nM
- IC50 [33]: 993 nM
- IC50 [37]: 1560 nM
- IC50 [40]: 2960 nM
- IC50 [41]: 1500 nM
- IC50 [44]: 1190 nM
SMILES: Cc1cn(CCN2CCN(c3ccccc3-c3cc(C#N)cc(C(=O)NCCCN4CCCC4)c3)CC2)c2ccccc12
- IC50 [3]: 2030 nM
- IC50 [4]: 3480 nM
- IC50 [7]: 2680 nM
- IC50 [9]: 4820 nM
- IC50 [10]: 2500 nM
- IC50 [11]: 2870 nM
- IC50 [12]: 1250 nM
- IC50 [15]: 6650 nM
- IC50 [16]: 2520 nM
- IC50 [18]: 1280 nM
- IC50 [21]: 2980 nM
- IC50 [25]: 1260 nM
- IC50 [26]: 3150 nM
- IC50 [27]: 1230 nM
- IC50 [28]: 2050 nM
- IC50 [29]: 1140 nM
- IC50 [30]: 1430 nM
- IC50 [32]: 1240 nM
- IC50 [34]: 1340 nM
- IC50 [35]: 2750 nM
- IC50 [36]: 1480 nM
- IC50 [38]: 3590 nM
- IC50 [39]: 2570 nM
- IC50 [42]: 5870 nM
- IC50 [43]: 2010 nM
- IC50 [45]: 3650 nM
- IC50 [46]: 1270 nM

- IC50 [1]: > 10000 nM
- IC50 [2]: > 10000 nM
- IC50 [5]: > 10000 nM
- IC50 [6]: > 10000 nM
- IC50 [8]: > 10000 nM
- IC50 [13]: > 10000 nM
- IC50 [14]: > 10000 nM
- IC50 [17]: > 10000 nM
- IC50 [19]: > 10000 nM
- IC50 [20]: > 10000 nM
- IC50 [22]: > 10000 nM
- IC50 [23]: > 10000 nM
- IC50 [24]: > 10000 nM
- IC50 [31]: > 10000 nM
- IC50 [33]: > 10000 nM
- IC50 [37]: > 10000 nM
- IC50 [40]: > 10000 nM
- IC50 [41]: > 10000 nM
- IC50 [44]: > 10000 nM
SMILES: O=C(NC1CN(Cc2cnn(Cc3ccccc3)c2)C1)c1cn(C2CC2)nn1
- IC50 [3]: > 10000 nM
- IC50 [4]: > 10000 nM
- IC50 [7]: > 10000 nM
- IC50 [9]: > 10000 nM
- IC50 [10]: > 10000 nM
- IC50 [11]: > 10000 nM
- IC50 [12]: > 10000 nM
- IC50 [15]: > 10000 nM
- IC50 [16]: > 10000 nM
- IC50 [18]: > 10000 nM
- IC50 [21]: > 10000 nM
- IC50 [25]: > 10000 nM
- IC50 [26]: > 10000 nM
- IC50 [27]: > 10000 nM
- IC50 [28]: > 10000 nM
- IC50 [29]: > 10000 nM
- IC50 [30]: > 10000 nM
- IC50 [32]: > 10000 nM
- IC50 [34]: > 10000 nM
- IC50 [35]: > 10000 nM
- IC50 [36]: > 10000 nM
- IC50 [38]: > 10000 nM
- IC50 [39]: > 10000 nM
- IC50 [42]: > 10000 nM
- IC50 [43]: > 10000 nM
- IC50 [45]: > 10000 nM
- IC50 [46]: > 10000 nM
